Measurements from ChEMBL document CHEMBL4513216, “Probing the Open Global Health Chemical Diversity Library for Multistage-Active Starting Points for Next-Generation Antimalarials” (ACS Infect Dis, 2020).

Experiment: Toxicity liver stage against HepG2, at 10uM
Format: cell-based
Parameters: test concentration 10 uM, cell line HepG2-A16-CD81EGFP
Conditions: human, HepG2-A16-CD81EGFP cells; read-out: INHIBITION
Summary of the method: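 Uninfected HepG2-A16-CD81EGFP cells, 3 × 10^3 per well, 1536-well, plated on prespotted compound at 10 μM final, parasite-free screening media added to match infected plates; puromycin 10 μM positive, DMSO 0.5% negative; run in parallel with 48 h PbLuc assay at 37 °C, 5% CO2; viability by CellTiter-Glo luminescence, normalized to controls.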

Point of comparison: `Cc1ccn(-c2ccccc2NCc2ccccn2)n1`, cytotoxicity at 10 µM -9.99%. Against it:
- NC(=O)C1CCN(C(=O)CCSCc2ccc(Cl)c(Cl)c2)CC1 — higher, -1.35%
- c1ccc(CN2CCC3(CC2)Nc2ccccc2CO3)cc1 — higher, -0.719%
- Fc1ccc(OCc2nnc([C@H]3CCN(Cc4ccccn4)C3)o2)cc1 — higher, 0.413%
- Cc1nn(-c2ccccn2)c(C)c1[C@@H]1C=C[C@@H](NC(=O)NC(C)C)C1 — higher, 1.52%
- O=C1c2ncccc2C(CCO)N1Cc1ccccc1 (configuration not stated) — higher, -4.26%
- COc1cccc(N2CCN(C(=O)COc3c(C)occc3=O)CC2)c1 — higher, -1.29%
- COCCn1/c(=N\C(=O)CN(C)S(C)(=O)=O)sc2cc(OC)ccc21 — higher, -7.93%
- O=C(NCC(O)c1cccs1)c1ccco1 (configuration not stated) — lower, -14.7%
- Cc1oncc1C(=O)N1CC2CC1(C(=O)NCc1ccco1)C2 — higher, 4.76%
- Cn1cc(CN2CC[C@H]3[C@H]2CC(=O)N3Cc2ccncc2)cn1 — higher, -5.87%
- Cc1ccc(CNC(=O)c2nc3c(o2)CN(c2ncccn2)C3)o1 — higher, -5.58%
- O=C(NC1CCc2[nH]c(=O)ccc2C1)C1CCOCC1 (configuration not stated) — higher, 1.42%
- CCS(=O)(=O)N1CCC2(CN(C(=O)c3cscn3)C2)C1 — higher, 10.8%
- O=c1cc(CN2CCCC2)nc2n1CCCN(CC1CCOCC1)C2 — higher, 9.97%
- O=C(c1cscn1)N1C[C@@H](Oc2cccnc2)[C@H]2OCCC[C@H]21 — higher, 7.77%
- NC(=O)C1CCN(c2nc3nccc(-c4ccccn4)c3c(=O)[nH]2)CC1 — higher, -9.24%
- Cc1ccc(NCc2nc3n(n2)CCCCC3)c(C)c1 — higher, 4.7%
- Cc1c(S(=O)(=O)N2CCOCC2)cc2c(C)cc(=O)n3c2c1CCC3 — higher, 3.36%
- CSCc1cccc(S(=O)(=O)N2CCCCCC2)c1 — higher, 6.91%
- COc1c(C(=O)NCc2cccnc2)nnn1Cc1ccccc1 — higher, 12.5%
- CS(=O)(=O)N1CCC(n2nnn(-c3ccccc3)c2=O)CC1 — higher, 2.58%
- Oc1cc(-c2nccs2)nc(C2CCN(Cc3cccs3)CC2)n1 — higher, 16.7%
- CN(C(=O)c1cc(F)ccc1F)[C@@H]1CC[C@@H](O)[C@@H]1O — higher, -0.822%
- CS(=O)(=O)N1CCC(c2ccncn2)CC1 — higher, 6.77%
- Cn1nccc1CCC(=O)N1CCOC(c2cnccn2)C1 (configuration not stated) — lower, -25.9%
- Cc1cc(-c2ccc(C(=O)O)cc2)nc(C2CCN(C(C)C)CC2)n1 — lower, -26.3%
- Oc1nc(-c2cnccn2)nc2c1CCN(Cc1ccccn1)C2 — higher, 1.51%
- O=C(c1ccc(Cl)s1)N1CCC2(COc3ncccc3S(=O)(=O)N2)C1 (configuration not stated) — higher, 8.77%
- Cc1ccc2nc(CN(C)Cc3ccc(C)o3)cc(=O)n2c1 — higher, -3.02%
- CCC(CC)C(O)CNC(=O)Cc1c[nH]c2ncccc12 (configuration not stated) — higher, 0.476%
- O=S(=O)(c1cccc(Cl)c1)N1CCCC(Cn2cncn2)C1 (configuration not stated) — higher, -7.21%
- Brc1cnc(NCCCOCC2CCOC2)nc1 (configuration not stated) — higher, -2.15%
- Cc1nnc2n1CC(CNCc1nc(-c3cccs3)no1)CC2 (configuration not stated) — higher, 10.1%
- CC1(C)CN(C(=O)CCc2nc(-c3ccncc3)no2)CCO1 — higher, -3.16%
- COc1ccccc1CNCCc1cccc(C(N)=O)c1 — higher, 3.65%
- Cc1ccccc1C(C)NC(=O)CN1CCN(Cc2cccs2)CC1 (configuration not stated) — higher, 48.9%
- CC(NCCc1nccn1Cc1ccccc1)c1ccsc1 (configuration not stated) — higher, 8.4%
- CN(C)c1cc(CNC(=O)C2COc3ccccc3O2)ccn1 (configuration not stated) — higher, 2.5%
- NS(=O)(=O)CCNC(=O)c1cc2ccccc2nc1N1CCCC1 — lower, -10.7%
- COc1ccc(CNC(=O)NC2CCN(CC3CCCC3)CC2)cn1 — higher, -8.01%
- Cc1ccc(S(=O)(=O)N2CC[C@@H](O)C2)c(F)c1 — lower, -10.2%
- CC(C)(C)n1ncc2c(=O)[nH]c(N3CCC4(CCCCC4)C3)nc21 — higher, -7.72%
- O=C(c1ccc(OCC2CC2)cc1)N1CCOCC1c1ncon1 (configuration not stated) — higher, 1.79%
- CN(c1c(F)cccc1F)S(=O)(=O)c1cc2c(c(C(=O)O)c1)OCCO2 — higher, -7.57%
- CC(C)n1cc(S(=O)(=O)N2CCCC(N3CCCCC3)C2)cn1 (configuration not stated) — higher, 2.78%
- CCc1nc(CCNC(=O)C2CC2)sc1C — lower, -14.1%
- Cc1nc(CN2CCC(CNC(=O)CCC3CCCC3)CC2)oc1C — higher, -1.29%
- O=C(Cc1ccc2c(c1)CCC2)N1CCCC1Cn1cccn1 (configuration not stated) — lower, -139%
- O=C(c1cc2ccccc2c(=O)[nH]1)N1CCN(CCO)CC1 — higher, 4.96%
- COc1ncc(C)cc1NC(=O)CCc1ccccn1 — higher, -9.58%
- Cc1nc(C(C)(C)C)sc1C(=O)NCCn1cccn1 — higher, -3.17%
- CCN(C(=O)c1cccc2c1OCO2)c1ccc(Br)cn1 — higher, 3.44%
- O=c1n(CCSCCOc2ccc(Br)cc2)nc2ccccn12 — higher, 10%
- Cc1noc(C)c1CN(C)C(=O)CCOc1ccc(Cl)cc1 — higher, -2.51%
- CCCN1CCCN(C(=O)c2oc(C)nc2C)CC1 — higher, 24.3%
- CCOCc1ccccc1NC(=O)NCC(c1cnn(C)c1)N(C)C (configuration not stated) — higher, 3.96%
- Cc1ccc(CNCCCNS(C)(=O)=O)c(Br)c1 — higher, 3.36%
- CN(CCNC(=O)Nc1nccs1)Cc1ccc(F)cc1 — higher, -1.32%
- CCCNC(=O)C(C)NC(=O)CCc1ccccc1Br (configuration not stated) — higher, 14.5%
- Cc1cc(=O)n2ncnc2n1CC(O)c1ccccc1Cl (configuration not stated) — higher, 1.67%
- Cn1cccc1C(=O)N1C[C@H]2CN(CC3CC3)C(=O)[C@H]2C1 — lower, -103%
- CN1CCN(S(C)(=O)=O)Cc2cccnc21 — lower, -112%
- CCn1cc2c(n1)C(COC)CN(Cc1ccccn1)C2 (configuration not stated) — higher, -3.73%
- Cc1ncc(-c2ccnc(NC3CC3)n2)c(-c2cccnc2)n1 — lower, -14.2%
- COCCN1CCN(C(=O)c2ccc(C)cc2OC)[C@H]2CS(=O)(=O)C[C@H]21 — higher, -3.81%
- COCC(Nc1ncnc2c1CCNCC2)c1ccccn1 (configuration not stated) — higher, 0.565%
- O=c1cc(N2CCCCC2)cnn1C[C@H](O)CO — higher, 2.04%
- Cc1nc(C)c(CC(=O)N2C[C@@H](C(=O)O)[C@H](c3ccccc3C)C2)s1 — lower, -120%
- CCCOC(=O)N1CCCC2(CCN(Cc3cccc(C#N)c3)C2)C1 (configuration not stated) — higher, -4.59%
- Nc1cc(-c2ccc(C(=O)O)cc2O)c2cc[nH]c2n1 — higher, 10.3%
- Cc1nccn1C1(C(=O)O)CCN(Cc2ccc3occc3c2)CC1 — higher, -1.61%
- OC[C@H]1CCN(Cc2ccc3ccccc3n2)C[C@@H]1O — higher, -6%
- O=C(CCn1cc(Cl)cn1)N1CCC2(CC1)OCCCC2O (configuration not stated) — lower, -135%
- CCC(C)N(Cc1ccsc1)C(=O)c1ccc(CO)cc1 (configuration not stated) — higher, 4.26%
- O=C(c1ccc(S(=O)(=O)NCc2ccon2)cc1)N1CCOCC1 — higher, 3.08%
- COCCNc1nc2c(c(NCc3cnc(C)cn3)n1)CCNCC2 — higher, -0.106%
- CN(Cc1ncc[nH]1)S(=O)(=O)c1cccc(C(=O)N2CCOCC2)c1 — higher, -9.5%
- c1ccc(-c2noc3c2CN(CC2CC2)CC3)cc1 — lower, -13.2%
- Cn1ncc(NC(=O)c2noc3c2CCCC3)c1C(N)=O — higher, 5.8%
- O=C(c1ccc(F)cc1F)N1CC[C@H](O)[C@@H](N2CCOCC2)CC1 — higher, 2.62%
- CC(C)CN1CCN(C(=O)CCn2cccn2)CC1 — higher, -5.45%
- Cc1nn(C)c(Cl)c1C1CCCN1C(=O)c1cc(C2CC2)on1 (configuration not stated) — lower, -13.3%
- O=C(O)c1cc(S(=O)(=O)N2CCOc3ccccc32)ccc1Br — higher, -3.39%
- CC(O)CN1CCN(C(=O)c2cc(Cl)cc3cccnc23)CC1 (configuration not stated) — higher, -1.78%
- CCc1ccc(C(=O)NCc2ccnc(N3CCN(C)CC3)c2)o1 — higher, -9.07%
- CCc1ccc(C(=O)NC2CCc3nc(C)cn3C2)o1 (configuration not stated) — higher, -8.45%
- Cc1noc(C(C)C)c1C(=O)NCC(c1cccs1)N(C)C (configuration not stated) — lower, -14.5%
- Cc1[nH]ncc1C(=O)N1CCCC1c1noc(C2CC2)n1 (configuration not stated) — lower, -18.1%
- CC(=O)Nc1nc(C(=O)N2CCCC2c2noc(C3CC3)n2)cs1 (configuration not stated) — lower, -10.5%
- O=C(c1cnn2cccnc12)N1CCCC(n2ccnc2)C1 (configuration not stated) — lower, -29.7%
- Cc1nn2cccnc2c1C(=O)N1CCCC(n2ccnc2C)C1 (configuration not stated) — higher, -9.53%
- CN(Cc1ccccc1)CC(O)Cn1cnc2ccccc2c1=O (configuration not stated) — higher, -5.02%
- COc1cccc(-n2nnc(C(=O)N3CCCC3)c2C)c1 — higher, -5.41%
- CN(Cc1ccccc1O)C(=O)NC1CCCN(c2ncccn2)C1 (configuration not stated) — higher, -0.421%
- CCc1nc(CC(=O)N2CCCC2Cn2cccn2)cs1 (configuration not stated) — higher, -2.6%
- Cn1cc(C(=O)CC2CCCN2C(=O)c2cncc3ccccc23)cn1 (configuration not stated) — higher, 4.11%
- CCN1CCC(NC(=O)CN2CCCC2Cn2nc(C)cc2C)CC1 (configuration not stated) — higher, -6.83%
- CCN1CCN(C(=O)NCCOc2ccc3c(c2)OCO3)CC1 — higher, -4.59%
- CCOc1ccccc1-c1noc(CN2CCCC(O)C2)n1 (configuration not stated) — higher, -3.85%
- CCOC(=O)CSc1nnc([C@@H](N)C(C)C)o1 — higher, 0.979%
- FC(F)(F)c1nc(C2CCNCC2)no1 — higher, 5.88%
- CO[C@@H]1CCN(c2nnc(C)s2)C[C@@H]1Cc1cccc(C)c1 — higher, 11.8%
- CN(Cc1ccco1)Cc1cnc2n1CCN(c1ncccn1)CC2 — higher, -0.603%
- Cc1ccc2c(n1)N(CC(C)C)CCN(C(=O)Cc1ccccn1)C2 — higher, 12.7%
- CC(C)CN1CCS(=O)(=O)[C@@H]2CCN(S(=O)(=O)CC(C)C)CC[C@@H]21 — higher, 11.3%
- O=C(NCc1cccnc1)N1CCC2(CC(=O)N(c3ccsc3)C2)C1 (configuration not stated) — higher, -0.125%
- Cc1cccc(CN2C[C@@H](C)[C@@]3(CCN(CC(=O)N(C)C)C3=O)C2)c1 — higher, -0.979%
- CN1CCc2cc(C(=O)N(C)C)c(NCC3CC3)nc2CC1 — higher, 7.8%
- CCO[C@@H]1CN(S(=O)(=O)c2cn(C)cn2)[C@@H]2CCCO[C@@H]21 — lower, -146%
- NC(=O)N1CCC2(CC1)CN(Cc1cccnc1)C(=O)CO2 — higher, 3.63%
- CCC(=O)N1CC[C@@H]2[C@H](CC1)N(Cc1cccc(C)n1)CCS2(=O)=O — higher, -1.31%
